This passage reports inhibition results from ChEMBL document CHEMBL5712892, “EZH1 and EZH2 promote skeletal growth by repressing inhibitors of chondrocyte proliferation and hypertrophy” (Nat Commun, 2016).

Experiment [1] addresses T1, EZH1/2 (Mus musculus) (UniProt Q61188+P70351). As to the kind of experiment: Inhibition of Ezh1/2 in wild-type C57BL/6 mouse isolated primary chondrocyte pellets assessed as reduction in Ihh expression at 2 uM by RT-PCR analysis. Type of experiment: cell-based. The method, boiled down: (§1)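 Pellets of 2.4×10^5 primary chondrocytes from 1-week-old wild-type mice (400 g, 10 min) were cultured up to 4 weeks, switched to 0.1% FBS medium after 16 h. DMSO or UNC1999 (2 µM final) was added at 16 h and refreshed every other day. Col10a1, Ihh, Igfbp3 and Igfbp5 mRNA were measured by real-time RT-PCR at several time points; two-way ANOVA, N = 6.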

Experiment [2] addresses T1, EZH1/2 (Mus musculus). Nature of the experiment: Inhibition of Ezh1/2 in wild-type C57BL/6 mouse isolated primary chondrocyte pellets assessed as reduction in H3K27me2 level at 2 uM measured after 1 week by immunohistological staining based assay. Type of experiment: cell-based. The conditions noted are these: time 1.0 weeks. In short, it runs like this:
(§2)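 Chondrocyte pellets (2.4×10^5 cells, from 1-week-old wild-type mice) were kept in 0.1% FBS medium with DMSO or 2 µM UNC1999 from 16 h, refreshed every other day, for 1 week. Sections were immunostained for H3K27me2 or H3K27me3 (1:1,000, proteinase K retrieval, DAB).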

For experiment [3], the target named is T1, EZH1/2 (Mus musculus). Nature of the experiment: Inhibition of Ezh1/2 in Igf1-treated wild-type C57BL/6 mouse fetal metatarsal bone assessed as reduction in hypertrophic cell size at 2 uM. Type of experiment: tissue-based. In short, it runs like this:
(§3)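 Fetal metatarsals (middle three) from E18 wild-type C57BL/6 mice cultured 3 days at 37 °C, 5% CO2 in α-MEM with 0.2% BSA, 0.1 mM β-glycerophosphate, 50 µg ml-1 ascorbic acid. DMSO or UNC1999 (2 µM), ± Igf1 100 ng ml-1, Igfbp3 50 nM or Igfbp5 50 nM, added at start and refreshed day 2. Hypertrophic cell heights averaged within a 100×100 µm area at HZ centre; N = 6.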

Experiment [4] has as its target T1, EZH1/2 (Mus musculus). As to the kind of experiment: Inhibition of Ezh1/2 in Igfbp3-treated wild-type C57BL/6 mouse fetal metatarsal bone assessed as reduction in hypertrophic cell size at 2 uM. Type of experiment: tissue-based. The method, boiled down: as §3
The target in experiment [5] is T1, EZH1/2 (Mus musculus). Nature of the experiment: Inhibition of Ezh1/2 in Igfbp5-treated wild-type C57BL/6 mouse fetal metatarsal bone assessed as reduction in hypertrophic cell size at 2 uM. Type of experiment: tissue-based. The method, boiled down:
as §3

The target of experiment [6] is T1, EZH1/2 (Mus musculus). Nature of the experiment: Inhibition of Ezh1/2 in wild-type C57BL/6 mouse isolated primary chondrocyte pellets assessed as increase in Igfbp3 expression at 2 uM by RT-PCR analysis. Type of experiment: cell-based. In short, it runs like this: as §1
Experiment [7] concerns the target T1, EZH1/2 (Mus musculus). As to the kind of experiment: Inhibition of Ezh1/2 in wild-type C57BL/6 mouse fetal metatarsal bone assessed as reduction in H3K27me3 expression at 2 microM by immunohistochemical analysis. Type of experiment: tissue-based. The method, boiled down: (§4)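 E18 wild-type C57BL/6 metatarsals cultured 3 days with DMSO or 2 µM UNC1999, added at start and refreshed day 2. Paraffin sections were proteinase K retrieved (100 µg ml-1, 30 min, room temperature) and peroxidase blocked. They were immunostained with anti-H3K27me2 or anti-H3K27me3 (1:1,000) by ABC/DAB.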

Experiment [8] has as its target T1, EZH1/2 (Mus musculus). As to the kind of experiment: Inhibition of Ezh1/2 in wild-type C57BL/6 mouse isolated primary chondrocyte monolayer culture assessed as increase in Igfbp5 expression at 2 uM by immunostaining analysis. Type of experiment: cell-based.
For experiment [9], the target named is T1, EZH1/2 (Mus musculus). Nature of the experiment: Inhibition of Ezh1/2 in wild-type C57BL/6 mouse fetal metatarsal bone assessed as increase in Igfbp5 expression at 2 uM by immunostaining assay. Type of experiment: tissue-based.
In experiment [10] the target is T1, EZH1/2 (Mus musculus). Nature of the experiment: Inhibition of Ezh1/2 in wild-type C57BL/6 mouse fetal metatarsal bone assessed as increase in Igfbp3 expression at 2 uM by immunostaining assay. Type of experiment: tissue-based.
Experiment [11] has as its target T1, EZH1/2 (Mus musculus). As to the kind of experiment: Inhibition of Ezh1/2 in wild-type C57BL/6 mouse isolated primary chondrocyte pellets assessed as increase in Igfbp5 expression at 2 uM by RT-PCR analysis. Type of experiment: cell-based. In short, it runs like this:
as §1

Experiment [12] concerns the target T1, EZH1/2 (Mus musculus). Nature of the experiment: Inhibition of Ezh1/2 in wild-type C57BL/6 mouse isolated primary chondrocytes assessed as increase in Cdkn2b expression at 2 uM by RT-PCR analysis. Type of experiment: cell-based. The following applies: Primary chondrocyte. In short, it runs like this: (§5)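 Monolayer primary chondrocytes from 1-week-old wild-type mice received DMSO or UNC1999 (2 µM final) 16 h after plating. RNA was extracted and Cdkn2a and Cdkn2b mRNA quantified by real-time RT-PCR; N = 6.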

In experiment [13] the target is T1, EZH1/2 (Mus musculus). As to the kind of experiment: Inhibition of Ezh1/2 in wild-type C57BL/6 mouse fetal metatarsal bone assessed as reduction in hypertrophic cell size at 2 uM. Type of experiment: tissue-based. In short, it runs like this: as §3
Experiment [14] concerns the target T1, EZH1/2 (Mus musculus). Nature of the experiment: Inhibition of Ezh1/2 in wild-type C57BL/6 mouse isolated primary chondrocyte pellets assessed as reduction in Col10a1 expression at 2 uM by RT-PCR analysis. Type of experiment: cell-based. The method, boiled down:
as §1

Experiment [15] deals with T1, EZH1/2 (Mus musculus). Nature of the experiment: Inhibition of Ezh1/2 in wild-type C57BL/6 mouse isolated primary chondrocytes assessed as increase in Cdkn2a expression at 2 uM by RT-PCR analysis. Type of experiment: cell-based. The conditions noted are these: Primary chondrocyte. In short, it runs like this:
as §5

Experiment [16] concerns the target T1, EZH1/2 (Mus musculus). Nature of the experiment: Inhibition of Ezh1/2 in wild-type C57BL/6 mouse isolated primary chondrocyte monolayer culture assessed as increase in Igfbp3 expression at 2 uM by immunostaining analysis. Type of experiment: cell-based.
Experiment [17] has as its target T1, EZH1/2 (Mus musculus). Nature of the experiment: Inhibition of Ezh1/2 in wild-type C57BL/6 mouse fetal metatarsal bone assessed as reduction in H3K27me2 expression at 2 microM by immunohistochemical analysis. Type of experiment: tissue-based. In short, it runs like this: as §4
For experiment [18], the target named is T1, EZH1/2 (Mus musculus). As to the kind of experiment: Inhibition of Ezh1/2 in wild-type C57BL/6 mouse isolated primary chondrocytes transfected with Cdkn2a SiRNA assessed as reduction in cell proliferation at 2 uM measured after 24 hrs by [3H]thymidine based liquid scintillation counting analysis. The following applies: Primary chondrocyte. In short, it runs like this: (§6)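 Primary chondrocytes (1×10^5 per well) from 1-week-old wild-type mice were hyaluronidase-treated (5 U ml-1, 6 h) at 40 h. They were then transfected with 40 pmol siRNA against Cdkn2a and/or Cdkn2b, or scrambled control, using Lipofectamine 2000. DMSO or 2 µM UNC1999 was added 16 h post-transfection. Proliferation was measured 24 h later by 3H-thymidine uptake and scintillation counting; N = 6.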

Experiment [19] has as its target T1, EZH1/2 (Mus musculus). Nature of the experiment: Inhibition of Ezh1/2 in wild-type C57BL/6 mouse isolated primary chondrocyte pellets assessed as reduction in cell hypertrophy at 2 uM measured after 1 week by alcian blue staining based assay. The conditions noted are these: time 1.0 weeks. The method, boiled down: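 Wild-type chondrocyte pellets were cultured in 0.1% FBS medium with DMSO or 2 µM UNC1999 (from 16 h, refreshed every other day). Alcian blue-stained histological sections were examined for cell size at different time points, including 1 week.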

In experiment [20] the target is T1, EZH1/2 (Mus musculus). Nature of the experiment: Inhibition of Ezh1/2 in wild-type C57BL/6 mouse isolated primary chondrocytes transfected with Cdkn2b SiRNA assessed as reduction in cell proliferation at 2 uM measured after 24 hrs by [3H]thymidine based liquid scintillation counting analysis. The following applies: Primary chondrocyte. In short, it runs like this: as §6

Experiment [21] has as its target T1, EZH1/2 (Mus musculus). As to the kind of experiment: Inhibition of Ezh1/2 in wild-type C57BL/6 mouse isolated primary chondrocytes assessed as reduction in cell proliferation at 2 uM by [3H]thymidine based liquid scintillation counting analysis. The following applies: Primary chondrocyte. In short, it runs like this:
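Monolayer primary chondrocytes (2×10^5 per well) from 1-week-old wild-type mice were treated with DMSO or 2 µM UNC1999 from 16 h after plating. At 24 h after plating they were labelled with 1 µCi 3H-thymidine for 16 h, washed and collagenase-detached. Radioactivity was read by liquid scintillation counting; N = 6.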

The target of experiment [22] is T1, EZH1/2 (Mus musculus). Nature of the experiment: Inhibition of Ezh1/2 in wild-type C57BL/6 mouse isolated primary chondrocyte pellets assessed as reduction in H3K27me3 level at 2 uM measured after 1 week by immunohistological staining based assay. Type of experiment: cell-based. The conditions noted are these: time 1.0 weeks. The method, boiled down: as §2

Activity calls are given as the source filed them. No cut-off for these calls is given here.

As to `CCCc1cc(C)[nH]c(=O)c1CNC(=O)c1cc(-c2ccc(N3CCN(C(C)C)CC3)nc2)cc2c1cnn2C(C)C`, the inhibition result on EZH1/2 (Mus musculus) [1], on EZH1/2 (Mus musculus) [2], on EZH1/2 (Mus musculus) [4], at EZH1/2 (Mus musculus) [5], at EZH1/2 (Mus musculus) [7] and on EZH1/2 (Mus musculus) [9] was “Active” throughout. Besides, the inhibition result at EZH1/2 (Mus musculus) [10], on EZH1/2 (Mus musculus) [11], on EZH1/2 (Mus musculus) [12], at EZH1/2 (Mus musculus) [13], at EZH1/2 (Mus musculus) [14] and at EZH1/2 (Mus musculus) [15] was “Active” throughout. Also, the inhibition result at EZH1/2 (Mus musculus) [16], at EZH1/2 (Mus musculus) [17], on EZH1/2 (Mus musculus) [19], at EZH1/2 (Mus musculus) [21] and on EZH1/2 (Mus musculus) [22] was “Active” in each case. Besides, the inhibition result on EZH1/2 (Mus musculus) [3], on EZH1/2 (Mus musculus) [6], at EZH1/2 (Mus musculus) [8], on EZH1/2 (Mus musculus) [18] and at EZH1/2 (Mus musculus) [20] was “inactive” each time.
